{"data": "Results gathered from unrelated publications", "target": "Calcium/calmodulin-dependent protein kinase type 1 (CAMK1, Homo sapiens, UniProt Q14012)", "note": "Compare with care: the assays were run in different laboratories."}
{"Compound": "Cc1nc(N2CC[C@@H](O)C2)ncc1-c1cc(C(F)(F)F)cc2[nH]ncc12", "observed": "cell-free assay", "technique": "competition with immobilised ligand", "tested at": "1 µM", "endpoint": "remaining binding", "value": "100%"}
{"Compound": "Cc1ccc(Nc2nccc(N(C)c3ccc4c(C)n(C)nc4c3)n2)cc1S(N)(=O)=O", "observed": "enzyme activity", "mode": "inhibitor", "tested at": "10 µM", "endpoint": "inhibition", "value": "52%"}
{"Compound": "CCCOc1ccc([C@@H]2[C@@H](C(=O)O)[C@H](c3ccc4c(c3)OCO4)CN2CC(=O)Nc2c(CC)cccc2CC)cc1", "observed": "cell-free assay", "technique": "competition with immobilised ligand", "tested at": "1 µM", "endpoint": "remaining binding", "value": "100%"}
{"Compound": "CNC(=O)c1cc(Oc2ccc(NC(=O)Nc3ccc(Cl)c(C(F)(F)F)c3)cc2)ccn1", "observed": "enzyme activity", "mode": "inhibitor", "tested at": "10 µM", "endpoint": "inhibition", "value": "9%"}
{"Compound": "COc1cc2c(Nc3ccc(Br)cc3F)ncnc2cc1OCC1CCN(C)CC1", "observed": "cell-free assay", "tested at": "0.5 µM", "endpoint": "remaining signal", "value": "81.6%"}
{"Compound": "Cc1ccc(NC(=O)c2ccc(C)c(C(F)(F)F)c2)cc1C#Cc1nn(C2CCC(O)CC2)c2ncnc(N)c12 (centres unmarked)", "observed": "cell-free assay", "tested at": "10 µM", "endpoint": "remaining signal", "value": "62%"}
{"Compound": "Oc1cccc(-c2nc(N3CCOCC3)c3oc4ncccc4c3n2)c1", "observed": "enzyme activity", "mode": "inhibitor", "tested at": "10 µM", "endpoint": "remaining activity", "value": "99%"}
{"Compound": "Cc1ccc(C(=O)Nc2ccc(CN3CCN(C)CC3)c(C(F)(F)F)c2)cc1C#Cc1cnc2cccnn12", "observed": "enzyme activity", "tested at": "23.5 nM", "endpoint": "remaining activity", "value": "74%"}
{"Compound": "CS(=O)(=O)c1cc(C2(NC(=O)c3cncc4c3cnn4-c3ccc(F)cc3)CC2)ccn1", "observed": "cell-free assay", "technique": "competition with immobilised ligand", "tested at": "1 µM", "endpoint": "remaining binding", "value": "65%"}
{"Compound": "Oc1cccc(-c2nc(N3CCOCC3)c3oc4ncccc4c3n2)c1", "observed": "cell-free assay", "tested at": "0.5 µM", "endpoint": "remaining signal", "value": "101%"}
{"Compound": "Cc1cc(NC(=O)c2cccc3cc(-c4cccc5[nH]nc(N)c45)ccc23)ccc1F", "observed": "enzyme activity", "mode": "inhibitor", "tested at": "0.1 µM", "endpoint": "activity vs control", "value": "116%"}
{"Compound": "CCN(CC)CCNC(=O)c1c(C)[nH]c(/C=C2\\C(=O)Nc3ccc(F)cc32)c1C", "observed": "enzyme activity", "mode": "inhibitor", "tested at": "0.3 µM", "endpoint": "inhibition", "value": "21%"}
{"Compound": "Cn1c(=O)n(-c2ccc(C(C)(C)C#N)cc2)c2c3cc(-c4cnc5ccccc5c4)ccc3ncc21", "observed": "enzyme activity", "mode": "inhibitor", "tested at": "10 µM", "endpoint": "remaining activity", "value": "100%"}
{"Compound": "Nc1c(C(=O)NCc2ccc(C(=O)NCCCC3CCCCC3)cc2)cnn1-c1ccccc1", "observed": "cell-free assay", "technique": "competition with immobilised ligand", "tested at": "0.1 µM", "endpoint": "remaining binding", "value": "100%"}
{"Compound": "COc1cc(Nc2cnc(C#N)c(O[C@H](C)CN(C)C)n2)ncc1-c1cnn(C)c1", "observed": "enzyme activity", "mode": "inhibitor", "technique": "radiometric", "tested at": "10 µM", "endpoint": "remaining activity", "value": "95%"}
{"Compound": "Nc1ncnc2occ(-c3ccc(NC(=O)Nc4cc(C(F)(F)F)ccc4F)cc3)c12", "observed": "cell-free assay", "tested at": "20 µM", "endpoint": "remaining signal", "value": "5.5%"}
{"Compound": "CCc1ccccc1C(=O)Nc1n[nH]c2c(C)c(F)c(C3C(C#N)=C(C)N(C)C(C)=C3C#N)cc12", "observed": "cell-free assay", "technique": "competition with immobilised ligand", "tested at": "1 µM", "endpoint": "remaining binding", "value": "76%"}
{"Compound": "c1ccc(CNc2nc(N3CCOc4ccccc43)nc3c2CCCC3)cc1", "observed": "target engagement in cells", "mode": "inhibitor", "technique": "chemoproteomics", "tested at": "20 mM", "endpoint": "inhibition", "value": "1.2%"}
{"Compound": "CCN(CC)c1ccc(C2=NNC(=O)CC2C)cc1[N+](=O)[O-] (centres unmarked)", "observed": "enzyme activity", "mode": "inhibitor", "tested at": "10 µM", "endpoint": "remaining activity", "value": "89%"}
{"Compound": "CN1CC(Oc2cnc(C#N)cc2-c2ccn3nc(NC(=O)C4CC4)cc3c2)C1", "observed": "enzyme activity", "mode": "inhibitor", "tested at": "1 µM", "endpoint": "inhibition", "value": "1%"}
{"Compound": "CCCS(=O)(=O)Nc1ccc(F)c(C(=O)c2c[nH]c3ncc(-c4ccc(Cl)cc4)cc23)c1F", "observed": "enzyme activity", "mode": "inhibitor", "tested at": "1 µM", "endpoint": "inhibition", "value": "< 10%"}
{"Compound": "COc1cc2ncnc(Nc3ccc(F)c(Cl)c3)c2cc1OCCCN1CCOCC1", "observed": "cell-free assay", "tested at": "0.5 µM", "endpoint": "remaining signal", "value": "102%"}
{"Compound": "O=C(Nc1cccnn1)N1CC(C/C=C/c2cncc(Oc3ccc(C(F)(F)F)cn3)n2)C1", "observed": "cell-free assay", "technique": "competition with immobilised ligand", "tested at": "1 µM", "endpoint": "remaining binding", "value": "100%"}
{"Compound": "Nc1nc(NC2CCCCC2)sc1C(=O)c1ccccc1", "observed": "enzyme activity", "mode": "inhibitor", "tested at": "10 µM", "endpoint": "remaining activity", "value": "86%"}
{"Compound": "COc1cc(-c2cn(C3CCc4c(F)cccc4N(CC(F)(F)F)C3=O)nn2)ccc1-n1cnc(C)c1 (centres unmarked)", "observed": "cell-free assay", "technique": "competition with immobilised ligand", "tested at": "1 µM", "endpoint": "remaining binding", "value": "100%"}
{"Compound": "O=C(Nc1cnn(-c2csc(C(=O)NC3COC3)c2)c1)Nc1ccccc1Cl", "observed": "enzyme activity", "mode": "inhibitor", "tested at": "5 µM", "endpoint": "remaining activity", "value": "87.1%"}
{"Compound": "CC(=O)N1CCC(c2ccc(C(=O)NC3=NCCN3)cc2C(F)(F)F)CC1", "observed": "cell-free assay", "technique": "competition with immobilised ligand", "tested at": "1 µM", "endpoint": "remaining binding", "value": "100%"}
{"Compound": "CC(C)c1ccc(NC(=O)c2cccs2)c(-c2nc3ccccc3[nH]c2=O)c1", "observed": "enzyme activity", "mode": "inhibitor", "tested at": "1 µM", "endpoint": "activity vs control", "value": "104%"}
{"Compound": "COc1cc(-c2cc(-c3ccc(N4CCNCC4)cc3)cnc2C)cc(OC)c1OC", "observed": "enzyme activity", "mode": "inhibitor", "tested at": "1 µM", "endpoint": "inhibition", "value": "1%"}
